Screening data (PubChem BioAssay)
Rows were chosen to be rich in hits. Some 1.8% of all compounds tested hit in one or more screens of this group.
pCIP destab – p/CIP-EGFP fusion destabilizers, primary screen, fluorescence, F442A cells; Q05BA5; 16 h; decrease of EGFP signal, % at 10 µM; 0.01% of 290,000 active; AID 1984, 2009;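 active = EGFP signal decrease of at least 30% at 10 µM or well 3 SD below plate mean, unless failing retest; inactive = the rest, including hits failing retest or dose response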
PHOSPHO1 inh – PubChem AID 1565; Phosphoethanolamine/phosphocholine phosphatase (Homo sapiens), Q8TCT1; recombinant PHOSPHO1, absorbance phosphatase assay; inhibition, % at 13.3 µM; 1.1% of 290,000 active; in the data active = inhibition above about 60%
Target sequence (Q8TCT1 whole entry, looked up): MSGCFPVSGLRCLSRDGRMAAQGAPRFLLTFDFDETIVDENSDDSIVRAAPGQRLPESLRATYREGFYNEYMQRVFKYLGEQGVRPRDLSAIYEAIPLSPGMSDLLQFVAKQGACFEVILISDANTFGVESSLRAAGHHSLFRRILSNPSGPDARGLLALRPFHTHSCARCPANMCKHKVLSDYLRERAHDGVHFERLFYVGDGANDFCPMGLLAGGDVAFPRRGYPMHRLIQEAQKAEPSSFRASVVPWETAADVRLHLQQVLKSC
APOBEC3A inh – APOBEC3A ssDNA deaminase inhibitors, primary screen, selectivity assay for APOBEC3G inhibitor project, biochemical, FAM/TAMRA oligo cleavage fluorescence. DNA dC->dU-editing enzyme APOBEC-3A (Homo sapiens), P31941. recombinant A3A, FAM/TAMRA ssDNA deamination fluorescence. inhibition, % at 20 µM. 0.41% of 330,000 active. AID 493011, 2011;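 active = at least 40% inhibition at 20 µM here, with at most 30% in a related deaminase screen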
A3G deaminase – APOBEC3G DNA deaminase inhibitors, primary screen, biochemical, fluorescence, single-stranded DNA substrate, uHTS. DNA dC->dU-editing enzyme APOBEC-3G (Homo sapiens), Q9HC16. recombinant A3G, ssDNA deamination FAM/TAMRA fluorescence. inhibition, % at 20 µM. 0.28% of 330,000 active. AID 493012, 2011;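 active = inhibition of at least 40% at 20 µM, with no more than 30% in the related APOBEC3A deaminase screen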
Target sequence (Q9HC16 whole entry, looked up): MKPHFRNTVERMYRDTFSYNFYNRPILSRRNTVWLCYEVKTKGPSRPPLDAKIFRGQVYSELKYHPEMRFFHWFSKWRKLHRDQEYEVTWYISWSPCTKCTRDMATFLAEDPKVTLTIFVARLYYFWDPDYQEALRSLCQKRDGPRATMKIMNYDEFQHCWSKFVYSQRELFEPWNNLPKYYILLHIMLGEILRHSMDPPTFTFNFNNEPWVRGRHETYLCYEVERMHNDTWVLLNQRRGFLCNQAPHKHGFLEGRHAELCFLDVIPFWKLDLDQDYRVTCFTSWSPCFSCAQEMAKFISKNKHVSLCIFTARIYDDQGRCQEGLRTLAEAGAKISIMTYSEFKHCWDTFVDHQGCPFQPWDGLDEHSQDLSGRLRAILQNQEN
Tb MetRS inh – T. brucei MetRS inhibitors, primary screen, biochemical, luminescence. 0.4% of 360,000 active. inhibition, % at 11.9 µM. purified T. brucei MetRS, ATP depletion, Kinase-Glo luminescence. methionyl-tRNA synthetase (Trypanosoma brucei brucei);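 active = inhibition above a per-plate cutoff of the control wells' mean inhibition plus 3 SD, cut at about 5.5% in these data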
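assay system = parasite MetRS enzyme | timing = 15 min preincubation, 2 h reaction, all 25 °C | evaluation = percent inhibition relative to median high and low control wells | medium = HEPES buffer containing pyrophosphatase, BSA, spermine, DTT | compound = single dose, 11.9 µM final nominal, 0.9% final DMSO | detection = Kinase-Glo luminescence, ATP depletion format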
Hits are given with their value.

Results for CCc1nc2c(s1)CCc1onc(-c3ccc(Cl)cc3)c1-2 ?
APOBEC3A inh: inactive; A3G deaminase: inactive; Tb MetRS inh: inactive

Results for COCCNC(=O)c1onc(CSc2ccccc2)c1C(=O)NCCOC ?
APOBEC3A inh: inactive; A3G deaminase: inactive; Tb MetRS inh: inactive

What do the screens show for `CCOC(=O)c1ccc(NC(=O)CN2C(=O)C(CC)SC(CC)C2=O)cc1` (stereo not given)?
pCIP destab: inactive; PHOSPHO1 inh: inactive; APOBEC3A inh: inactive; A3G deaminase: inactive; Tb MetRS inh: inactive

What do the screens show for `CCOC(=O)c1sc(N)c(C#N)c1CSc1nnc(C2CCCCC2)n1N`?
pCIP destab: inactive; PHOSPHO1 inh: 88; APOBEC3A inh: inactive; A3G deaminase: inactive; Tb MetRS inh: inactive

What do the screens show for `Cc1ccc2cc(C(c3nnnn3C(C)(C)C)N3CCCC3)c(=O)[nH]c2c1C` (stereo not given)?
pCIP destab: inactive; PHOSPHO1 inh: 94

How did O=C(N/N=C/c1cccnc1)c1cc(-c2ccccc2Cl)nc2ccccc12 do in these assays?
pCIP destab: inactive; PHOSPHO1 inh: inactive; APOBEC3A inh: inactive; A3G deaminase: inactive; Tb MetRS inh: 7.1

What do the screens show for `CCOCCCNc1nc(C)nc2c1nnn2Cc1c(F)cccc1Cl`?
pCIP destab: inactive; PHOSPHO1 inh: 64.7; APOBEC3A inh: inactive; A3G deaminase: inactive; Tb MetRS inh: inactive

Results for C=CCNc1sc(C(=O)c2ccccc2)c(N)c1C#N ?
pCIP destab: inactive; PHOSPHO1 inh: 95.9; APOBEC3A inh: inactive; A3G deaminase: inactive; Tb MetRS inh: inactive

Results for CCn1c(COc2ccc(=O)n(-c3ccccc3)n2)nnc1SC ?
pCIP destab: inactive; PHOSPHO1 inh: inactive; APOBEC3A inh: inactive; A3G deaminase: inactive; Tb MetRS inh: inactive

Results for CNc1cccccc1=S ?
pCIP destab: inactive; PHOSPHO1 inh: 76; APOBEC3A inh: inactive; A3G deaminase: inactive; Tb MetRS inh: inactive

What do the screens show for `OCc1ccccc1N=c1ssnc1Cl`?
pCIP destab: inactive; PHOSPHO1 inh: 91; APOBEC3A inh: inactive; A3G deaminase: inactive

What do the screens show for `CCCc1nnc(NC(=O)Cn2c(=O)oc3ccccc32)s1`?
pCIP destab: inactive; PHOSPHO1 inh: inactive; APOBEC3A inh: inactive; A3G deaminase: inactive; Tb MetRS inh: inactive

Results for COc1ccc(NC(=O)C[C@H]2C(=O)N(Cc3ccccc3)C[C@@H]2c2ccc(OC)cc2)cc1 ?
Tb MetRS inh: inactive

What do the screens show for `COc1cc(OC)c(C2CC(=O)N3CN(c4ccc(C)cc4)CSC3=C2C#N)cc1OC` (stereo not given)?
pCIP destab: inactive; PHOSPHO1 inh: 96; APOBEC3A inh: inactive; A3G deaminase: inactive; Tb MetRS inh: inactive

How did Cc1ccc(COc2ccsc2-c2n[nH]c(=S)n2C)cc1 do in these assays?
pCIP destab: inactive; PHOSPHO1 inh: 107; APOBEC3A inh: inactive; A3G deaminase: inactive; Tb MetRS inh: inactive

Results for Cc1ccn(Cc2n[nH]c(=S)n2Cc2ccccc2)n1 ?
pCIP destab: inactive; PHOSPHO1 inh: 78; APOBEC3A inh: inactive; A3G deaminase: inactive; Tb MetRS inh: inactive

What do the screens show for `Cc1ccc(C)c(OCc2n[nH]c(=S)o2)c1`?
pCIP destab: inactive; PHOSPHO1 inh: inactive; APOBEC3A inh: inactive; A3G deaminase: inactive; Tb MetRS inh: inactive

How did O=C(CCc1c[nH]c2ccccc12)NCc1ccc2c(c1)OCO2 do in these assays?
pCIP destab: inactive; PHOSPHO1 inh: 61; APOBEC3A inh: inactive; A3G deaminase: inactive; Tb MetRS inh: inactive

What do the screens show for `O=C1C=CC(=O)N1c1cccc(-c2ccccc2)c1`?
pCIP destab: inactive; PHOSPHO1 inh: 78; APOBEC3A inh: inactive; A3G deaminase: inactive; Tb MetRS inh: inactive

What do the screens show for `O=C(OC1CCOC1=O)c1ccc(Cl)c(S(=O)(=O)N2CCOCC2)c1` (stereo not given)?
APOBEC3A inh: inactive; A3G deaminase: inactive; Tb MetRS inh: inactive

Results for CN(c1cccc(NC(=O)Nc2cccc(Cl)c2)c1)S(C)(=O)=O ?
pCIP destab: inactive; PHOSPHO1 inh: inactive; APOBEC3A inh: inactive; A3G deaminase: inactive; Tb MetRS inh: inactive

What do the screens show for `COc1ccc(NC(=O)CCNC(=O)N2CC(=O)Nc3ccccc32)cc1OC`?
Tb MetRS inh: inactive

What do the screens show for `CCOc1cc(NC(=O)c2cnccn2)c(OCC)cc1NC(=O)c1cccc(F)c1`?
pCIP destab: inactive; PHOSPHO1 inh: inactive; APOBEC3A inh: inactive; A3G deaminase: inactive

What do the screens show for `C=CCNc1sc(C(=O)c2ccc(C)cc2)c(N)c1C#N`?
pCIP destab: inactive; PHOSPHO1 inh: 95.9; APOBEC3A inh: inactive; A3G deaminase: inactive; Tb MetRS inh: inactive

What do the screens show for `CN(CC(=O)Nn1cnnc1)S(=O)(=O)c1ccccc1`?
pCIP destab: inactive; PHOSPHO1 inh: inactive; APOBEC3A inh: inactive; A3G deaminase: inactive; Tb MetRS inh: inactive

Results for O=C(Nc1ccccc1)/C(=C/c1ccc(F)cc1)NC(=O)c1ccco1 ?
pCIP destab: inactive; PHOSPHO1 inh: inactive; APOBEC3A inh: inactive; A3G deaminase: inactive; Tb MetRS inh: inactive

What do the screens show for `O=C(NCc1ccc(Cl)nc1)c1csc([C@@H]2O[C@H](CO)[C@H](O)[C@H](O)[C@H]2O)n1`?
Tb MetRS inh: inactive

What do the screens show for `COc1ccc(-c2ccc(CCC(=O)O)n2NC(N)=O)cc1`?
pCIP destab: inactive; PHOSPHO1 inh: inactive; APOBEC3A inh: inactive; A3G deaminase: inactive; Tb MetRS inh: inactive

What do the screens show for `COc1ccc(OC)c(-c2nnc3n2N=C(c2ccc(OC)c(OC4CCOC4)c2)CS3)c1` (stereo not given)?
APOBEC3A inh: inactive; A3G deaminase: inactive; Tb MetRS inh: inactive

How did CCN(CC)S(=O)(=O)c1cccc(-c2nnc(SCC(=O)c3cc(C)n(C)c3C)o2)c1 do in these assays?
pCIP destab: inactive; PHOSPHO1 inh: 80; APOBEC3A inh: inactive; A3G deaminase: inactive; Tb MetRS inh: inactive

How did N#CC1=C(N)Oc2cc3ccccc3cc2C1c1cccs1 (stereo not given) do in these assays?
pCIP destab: inactive; PHOSPHO1 inh: 62; APOBEC3A inh: inactive; A3G deaminase: inactive; Tb MetRS inh: inactive

How did O=S(=O)(NCc1nc2ccccc2[nH]1)c1ccccc1 do in these assays?
pCIP destab: inactive; PHOSPHO1 inh: 73; APOBEC3A inh: inactive; A3G deaminase: inactive; Tb MetRS inh: inactive

Results for O=C1C(SCCO)=C(SCCO)C(=O)c2ccccc21 ?
APOBEC3A inh: inactive; A3G deaminase: 73; Tb MetRS inh: inactive

Results for O=C(CCn1c(=S)[nH]c2cc3c(cc2c1=O)OCO3)N1CCc2ccccc2C1 ?
pCIP destab: inactive; PHOSPHO1 inh: 66; APOBEC3A inh: inactive; A3G deaminase: inactive
